The source of these data is publication PMC8448912 (ChemMedChem, 2021).

Format in all cases: cell-based
One test concerns HT-29 (Colon). Briefly: MTT antiproliferative assay, 72 h. To be noted: Homo sapiens, HT-29, 72 h, read-out: IC50 values. The method, boiled down:
(§1)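 Human cancer cell lines (breast MDA-MB-231 and MCF-7, ovarian A2780, colorectal Caco-2 and HT-29) exposed to test compound for 72 h. Growth measured by MTT assay. IC50 values reported as mean ± SDM, n = 3.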
In general terms: Formazan colour is commonly taken as a measure of viable cells.

Another test relates to MCF-7 (Breast). As to the kind of experiment: MTT antiproliferative assay, 72 h. To be noted: Homo sapiens, MCF7, 72 h, read-out: IC50 values. The method, boiled down:
as §1

Another test deals with MRC-5 (Normal lung). As to the kind of experiment: MTT antiproliferative assay, 72 h. To be noted: Homo sapiens, MRC5, 72 h, read-out: IC50 values.
Test [1] relates to panel of breast, ovarian and colorectal cancer cells. Briefly: antiproliferative activity in the panel of cell lines. To be noted: read-out: IC50 values in this screen. The gist of the method:
as §1

The test system of a further test is MDA-MB-231 (Breast). As to the kind of experiment: MTT antiproliferative assay, 72 h. To be noted: Homo sapiens, MDA-MB-231, 72 h, read-out: IC50 values. The method, boiled down:
as §1

The next test deals with A2780 (Ovary). As to the kind of experiment: MTT antiproliferative assay, 72 h. The conditions noted are these: Homo sapiens, A2780, 72 h, read-out: IC50 values. The method, boiled down:
as §1

Another test deals with Caco-2 (Colon). Briefly: MTT antiproliferative assay, 72 h. To be noted: Homo sapiens, Caco-2, 72 h, read-out: IC50 values. The gist of the method:
as §1

Usually IC50 stands for the concentration that inhibits the measured activity by half. In the case of `CC(=O)N(O)CCCCCNC(=O)CCC(=O)N(O)CCCCCNC(=O)CCC(=O)N(O)CCCCCN` [DFO, desferrioxamine], the IC50 with HT-29 (Colon) was 2.4 ± 0.1 µM; with MCF-7 (Breast), 21 ± 2 µM; with MRC-5 (Normal lung), 9 ± 1 µM; in test [1], 2 to 20 µM; with MDA-MB-231 (Breast) it was 5.8 ± 0.4 µM; in the test with A2780 (Ovary), 3.83 ± 0.02 µM. In the test on Caco-2 (Colon), the IC50 stood at 3.7 ± 0.3 µM.
